In ChEMBL document CHEMBL4177578, “Synthesis, pharmacological activities and molecular docking studies of pyrazolyltriazoles as anti-bacterial and anti-inflammatory agents” (Bioorg Med Chem, 2017):
≈ marks a conversion by molar mass, not a printed value. Calls of active or inactive are those of the source. No cut-off for these calls is given here.

Experiments:
U-937 [1] = assay: Anti-inflammatory activity in human U937 cells assessed as inhibition of LPS-induced TNFalpha production at 10 uM pre-incubated for 1 hr before LPS stimulation for 24 hrs by ELISA method; type: functional
Outline: (§1)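 Human U937 cells grown in RPMI1640 with 10% FBS at 37 °C, 5% CO2. Differentiated with PMA 30 ng/ml for 24 h. Test compounds added for 1 h, then LPS 1 µg/ml for 24 h. TNF-α and IL-6 in supernatant measured by ELISA. Three independent experiments.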

U-937 [2] = assay: Anti-inflammatory activity in human U937 cells assessed as inhibition of LPS-induced IL6 production pre-incubated for 1 hr before LPS stimulation for 24 hrs by ELISA method; type: functional, cell-based; outline: as §1
Salmonella paratyphi [3] = assay: Antimicrobial activity against Salmonella paratyphi at 1 mg/ml incubated for 20 to 30 mins followed by incubation for 24 hrs at 37 degC by agar plate method; type: functional, Salmonella enterica subsp. enterica serovar Paratyphi A; details: Salmonella enterica; read-out: DIZ
Outline: (§2)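 Agar well diffusion on nutrient agar. Plates swabbed with 60 µL inoculum, 8 mm wells loaded with 100 µL sample at 1.0 mg/mL, streptomycin standard and control in separate wells. Plates held 20–30 min at 4 °C for diffusion, then 24 h at 37 °C. Zone diameter read in mm; triplicate.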

[4] = Anti-inflammatory activity at 100 ug/ml using bovine serum albumin and egg albumin proteins incubated at 37 degC for 20 mins and then heated to 95 degC for 20 mins by UV-visible Spectrophotometry based protein denaturation method; type: functional
Outline: (§3)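 Albumin (bovine serum or egg) at 1% in 50 mM sodium phosphate buffer pH 6.4. Mixture is 0.1 ml test sample (1 mg/ml) plus 0.2 ml albumin, made to 5 ml with buffer. Held 37 °C for 20 min, then 95 °C for 20 min. Cooled to room temperature, turbidity read at 660 nm. % inhibition = (Abs control − Abs sample)/Abs control × 100. Triplicate, averaged.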

U-937 [5] = assay: Anti-inflammatory activity in human U937 cells assessed as inhibition of LPS-induced IL6 production at 10 uM pre-incubated for 1 hr before LPS stimulation for 24 hrs by ELISA method; type: functional; outline: as §1
U-937 [6] = assay: Anti-inflammatory activity in human U937 cells assessed as inhibition of LPS-induced TNFalpha production pre-incubated for 1 hr before LPS stimulation for 24 hrs by ELISA method; type: functional, cell-based; outline: as §1
[7] = Anti-inflammatory activity at 50 ug/ml using bovine serum albumin and egg albumin proteins incubated at 37 degC for 20 mins and then heated to 95 degC for 20 mins by UV-visible Spectrophotometry based protein denaturation method; type: functional; outline: as §3
[8] = Anti-inflammatory activity using bovine serum albumin and egg albumin proteins incubated at 37 degC for 20 mins and then heated to 95 degC for 20 mins by UV-visible Spectrophotometry based protein denaturation method; type: functional; outline: as §3
Micrococcus luteus [9] = assay: Antimicrobial activity against Micrococcus luteus at 1 mg/ml incubated for 20 to 30 mins followed by incubation for 24 hrs at 37 degC by agar plate method; type: functional; details: read-out: DIZ
Outline: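 Agar well diffusion on nutrient agar. Plates swabbed with 60 µL inoculum; 8 mm wells loaded with 100 µL of compound at 1.0 mg/mL. Held 20–30 min at 4 °C for diffusion, then 24 h at 37 °C. Inhibition zone diameter read in mm. Triplicate.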

Salmonella typhi [10] = assay: Antimicrobial activity against Salmonella typhi incubated for 12 to 16 hrs by tube dilution method; type: functional, Salmonella enterica subsp. enterica serovar Typhi; details: Salmonella enterica
Outline: (§4)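 Broth tube dilution, two-fold serial dilutions from 500 to 1.9 µg/mL plus a drug-free control tube. Each tube inoculated with 1 mL culture at OD 0.2 (~McFarland standard), 37 °C for 12-16 h. Turbidity compared with the control tube. MIC is the lowest concentration giving complete growth inhibition.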

Micrococcus luteus [11] = assay: Antimicrobial activity against Micrococcus luteus incubated for 12 to 16 hrs followed by plating in nutrient agar by tube dilution method; type: functional
Outline: (§5)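 Tube dilution, serial from 500 to 1.9 µg/mL, plus drug-free control tube. Each tube inoculated with 1 mL culture at OD 0.2, incubated 37 °C for 12–16 h. MIC is the lowest concentration with no growth by turbidity. MBC is found by plating each tube on nutrient agar: the lowest concentration at which all cells are killed.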

Micrococcus luteus [12] = assay: Antimicrobial activity against Micrococcus luteus incubated for 12 to 16 hrs by tube dilution method; type: functional; outline: as §5
Salmonella paratyphi [13] = assay: Antimicrobial activity against Salmonella paratyphi incubated for 12 to 16 hrs by tube dilution method; type: functional, Salmonella enterica subsp. enterica serovar Paratyphi A; details: Salmonella enterica; outline: as §4
Salmonella typhi [14] = assay: Antimicrobial activity against Salmonella typhi at 1 mg/ml incubated for 20 to 30 mins followed by incubation for 24 hrs at 37 degC by agar plate method; type: functional, Salmonella enterica subsp. enterica serovar Typhi; details: Salmonella enterica; read-out: DIZ; outline: as §2
Salmonella paratyphi [15] = assay: Antimicrobial activity against Salmonella paratyphi incubated for 12 to 16 hrs followed by plating in nutrient agar by tube dilution method; type: functional, Salmonella enterica subsp. enterica serovar Paratyphi A; details: Salmonella enterica
Outline: (§6)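 After 12-16 h at 37 °C in tube dilution (500 to 1.9 µg/mL; 1 mL inoculum at OD 0.2), the culture from each tube was plated on nutrient agar. MBC is the concentration at which cells are completely killed.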

Salmonella typhi [16] = assay: Antimicrobial activity against Salmonella typhi incubated for 12 to 16 hrs followed by plating in nutrient agar by tube dilution method; type: functional, Salmonella enterica subsp. enterica serovar Typhi; details: Salmonella enterica; outline: as §6
Mus musculus [17] = assay: Anti-inflammatory activity in Balb/c mouse assessed as reduction in LPS-induced serum IL6 production at 100 mg/kg, ig dosed for 3 consecutive days before LPS challenge and measured 6 hrs post LPS injection by ELISA method; type: functional, organism-based
Outline: (§7)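 Male Balb/c mice (20–25 g), 8 per group. Test compound at 100 mg/kg suspended in 2% gum acacia (10 ml/kg), given orally (intragastric) for 3 consecutive days. On day 3, LPS (10 mg/kg) given ip 1 h after the oral dose. Serum taken from retro-orbital blood 6 h after LPS; TNF-α and IL-6 measured by ELISA. Mean ± S.E.M.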

Mus musculus [18] = assay: Anti-inflammatory activity in Balb/c mouse assessed as reduction in LPS-induced serum TNFalpha production at 100 mg/kg, ig dosed for 3 consecutive days before LPS challenge and measured 6 hrs post LPS injection by ELISA method; type: functional, organism-based; outline: as §7

OCc1cn(Cc2cn(-c3ccccc3)nc2-c2ccccc2)nn1
inhibition at 10 µM (U-937 [1]): 15.7% | IC50 (U-937 [2]): 8.12 µM | zone of inhibition at 1000 µg/mL (Salmonella paratyphi [3]): 12.5 mm | inhibition [4]: 38.8% | inhibition at 10 µM (U-937 [5]): 53% | IC50 (U-937 [6]): 35.7 µM | inhibition [7]: 10.3% | IC50 [8]: 128.89 µg/mL (≈ 389 µM)

COc1ccc(-c2nn(-c3ccccc3)cc2Cn2cc(CO)nn2)cc1
zone of inhibition at 1000 µg/mL (Micrococcus luteus [9]): 26 mm | MIC (Salmonella typhi [10]): 62.5 µg/mL (≈ 173 µM) | MBC (Micrococcus luteus [11]): 125 µg/mL (≈ 346 µM) | inhibition at 10 µM (U-937 [1]): 40.9% | IC50 (U-937 [2]): 9.5 µM | zone of inhibition at 1000 µg/mL (Salmonella paratyphi [3]): 19 mm | MIC (Micrococcus luteus [12]): 125 µg/mL (≈ 346 µM) | inhibition [4]: 86.2% | MIC (Salmonella paratyphi [13]): 62.5 µg/mL (≈ 173 µM) | zone of inhibition at 1000 µg/mL (Salmonella typhi [14]): 16 mm | inhibition at 10 µM (U-937 [5]): 46.7% | MBC (Salmonella paratyphi [15]): 62.5 µg/mL (≈ 173 µM) | IC50 (U-937 [6]): 17.2 µM | inhibition [7]: 69% | IC50 [8]: 58 µg/mL (≈ 160 µM) | MBC (Salmonella typhi [16]): 125 µg/mL (≈ 346 µM)

COc1ccc(C2CNC(=O)C2)cc1OC1CCCC1 (configuration not stated) [ROLIPRAM]
inhibition at 10 µM (U-937 [1]): 59.1% | IC50 (U-937 [2]): 1.17 µM | inhibition at 10 µM (U-937 [5]): 53.5% | IC50 (U-937 [6]): 1.12 µM

OCc1cn(-c2ccc(Cl)cc2)nc1-c1ccccc1
zone of inhibition at 1000 µg/mL (Micrococcus luteus [9]): 26.5 mm | MIC (Salmonella typhi [10]): 62.5 µg/mL (≈ 219 µM) | MBC (Micrococcus luteus [11]): 7.81 µg/mL (≈ 27.4 µM) | inhibition at 10 µM (U-937 [1]): 2.61% | zone of inhibition at 1000 µg/mL (Salmonella paratyphi [3]): 18 mm | MIC (Micrococcus luteus [12]): 3.9 µg/mL (≈ 13.7 µM) | inhibition [4]: 92.2% | MIC (Salmonella paratyphi [13]): 31.2 µg/mL (≈ 110 µM) | zone of inhibition at 1000 µg/mL (Salmonella typhi [14]): 21.5 mm | inhibition at 10 µM (U-937 [5]): 21.6% | MBC (Salmonella paratyphi [15]): 62.5 µg/mL (≈ 219 µM) | inhibition [7]: 76.7% | IC50 [8]: 54.21 µg/mL (≈ 190 µM) | MBC (Salmonella typhi [16]): 125 µg/mL (≈ 439 µM)

Cc1ccc(-n2cc(Cn3cc(CO)nn3)c(-c3ccccc3)n2)cc1C
inhibition at 10 µM (U-937 [1]): 41.7% | IC50 (U-937 [2]): 7.72 µM | inhibition [4]: 77.6% | zone of inhibition at 1000 µg/mL (Salmonella typhi [14]): 15.5 mm | inhibition (Mus musculus [17]): inactive | inhibition (Mus musculus [18]): Active | inhibition at 10 µM (U-937 [5]): 87% | IC50 (U-937 [6]): 17.4 µM | inhibition [7]: 46.5% | IC50 [8]: 64.44 µg/mL (≈ 179 µM)

OCc1cn(Cc2cn(-c3ccccc3)nc2-c2ccc(Cl)cc2)nn1
inhibition at 10 µM (U-937 [1]): 19.2% | IC50 (U-937 [2]): 6.23 µM | zone of inhibition at 1000 µg/mL (Salmonella paratyphi [3]): 15 mm | inhibition [4]: 73.3% | inhibition at 10 µM (U-937 [5]): 76.9% | IC50 (U-937 [6]): 30.9 µM | inhibition [7]: 49.1% | IC50 [8]: 68.24 µg/mL (≈ 187 µM)

Cc1ccc(-n2cc(Cn3cc(CO)nn3)c(-c3ccccc3)n2)cc1
inhibition at 10 µM (U-937 [1]): 31.2% | IC50 (U-937 [2]): 8.7 µM | zone of inhibition at 1000 µg/mL (Salmonella paratyphi [3]): 11.5 mm | inhibition [4]: 83.6% | zone of inhibition at 1000 µg/mL (Salmonella typhi [14]): 19 mm | inhibition at 10 µM (U-937 [5]): 50.4% | IC50 (U-937 [6]): 21.4 µM | inhibition [7]: 66.4% | IC50 [8]: 59.79 µg/mL (≈ 173 µM)

COc1ccc(-c2nn(-c3ccccc3)cc2CO)cc1
inhibition at 10 µM (U-937 [1]): 22.9% | IC50 (U-937 [2]): 8.24 µM | zone of inhibition at 1000 µg/mL (Salmonella paratyphi [3]): 11.5 mm | inhibition [4]: 47.4% | inhibition at 10 µM (U-937 [5]): 68.5% | IC50 (U-937 [6]): 35.5 µM | inhibition [7]: 15.5% | IC50 [8]: 105.45 µg/mL (≈ 376 µM)
